Data published in ChEMBL document CHEMBL1773037, “Evaluation of superior BACE1 cleavage sequences containing unnatural amino acids” (Bioorg Med Chem, 2011).
Activity calls are given as the source filed them. The calls are words filed in the database; no cut-off is given here. Non-standard residues stand in square brackets, D forms with d. Residues, ends and D or L forms follow the SMILES beside them. 2Thi = N[C@@H](Cc1cccs1)C(=O)O; Cha = N[C@@H](CC1CCCCC1)C(=O)O; Cit = NC(=O)NCCC[C@H](N)C(=O)O; Phg = N[C@H](C(=O)O)c1ccccc1; Tle = CC(C)(C)[C@H](N)C(=O)O; Nva = CCC[C@H](N)C(=O)O; Abu = CC[C@H](N)C(=O)O

Key:
[1] = target: Beta-secretase 1 (Homo sapiens) (UniProt P56817); experiment: Activity of recombinant BACE assessed as substrate cleavage upto 3 hrs by HPLC analysis
Method in brief: (§1)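 Individually synthesized, purified substrates at 300 µM in 40 mM AcONa buffer, pH 4.5, 37 °C. rBACE1 used at 60 nM (P1, P4 substrates), 30 nM (P2, P3 substrates) or 10 nM (P1' substrates and the dodecapeptide). Aliquots taken at 0, 1 and 3 h, quenched with 7 M GuHCl, and the decrease in each substrate peak monitored by HPLC.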

[2] = target: Beta-secretase 1 (Homo sapiens) (UniProt P56817); experiment: Activity of recombinant BACE assessed as substrate cleavage at 300 uM after 3 hrs by HPLC analysis; method in brief: as §1
[3] = target: Beta-secretase 1 (Homo sapiens) (UniProt P56817); experiment: Activity of recombinant BACE assessed as retention time of substrate by HPLC method
[4] = target: Beta-secretase 1 (Homo sapiens) (UniProt P56817); experiment: Activity of recombinant BACE assessed as retention time of N-terminal fragment by HPLC method
[5] = target: Beta-secretase 1 (Homo sapiens) (UniProt P56817); experiment: Activity of recombinant BACE assessed as retention time of C-terminal fragment by HPLC method
[6] = target: Beta-secretase 1 (Homo sapiens) (UniProt P56817); experiment: Activity of recombinant BACE assessed as substrate cleavage after 1 hr by HPLC analysis

Chain of Beta-secretase 1 (Homo sapiens) (P56817 whole entry, the tested form may be a part): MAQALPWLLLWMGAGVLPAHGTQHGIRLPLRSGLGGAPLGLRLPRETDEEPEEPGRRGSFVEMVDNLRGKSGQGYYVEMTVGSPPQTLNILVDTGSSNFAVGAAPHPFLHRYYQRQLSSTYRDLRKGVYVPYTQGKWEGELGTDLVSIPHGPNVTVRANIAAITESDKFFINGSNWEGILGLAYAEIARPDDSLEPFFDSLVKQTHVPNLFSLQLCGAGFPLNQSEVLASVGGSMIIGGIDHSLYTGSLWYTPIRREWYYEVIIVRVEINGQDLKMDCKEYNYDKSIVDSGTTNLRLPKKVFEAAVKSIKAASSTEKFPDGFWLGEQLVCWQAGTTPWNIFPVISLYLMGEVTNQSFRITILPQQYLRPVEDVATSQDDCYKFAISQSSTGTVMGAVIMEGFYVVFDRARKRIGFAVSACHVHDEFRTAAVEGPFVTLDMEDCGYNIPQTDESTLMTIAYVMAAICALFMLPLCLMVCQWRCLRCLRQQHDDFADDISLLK

| SMILES | Activity [1] [%] | Activity [2] | retention time [3] [h] | retention time [4] [h] | retention time [5] [h] | Activity [6] [%] |
| --- | --- | --- | --- | --- | --- | --- |
| CC[C@H](C)[C@H](N)C(=O)N[C@@H](CO)C(=O)N[C@@H](CCC(=O)O)C(=O)N[C@H](C(=O)N[C@@H](CC(N)=O)C(=O)N[C@@H](CCCNC(N)=O)C(=O)N[C@@H](CC(=O)O)C(=O)N[C@@H](C)C(=O)N[C@@H](CCC(=O)O)C(=O)N[C@@H](Cc1ccccc1)C(=O)N[C@@H](CCCNC(=N)N)C(=O)N[C@@H](Cc1cnc[nH]1)C(N)=O)C(C)C (H-ISEVN[Cit]DAEFRH-NH2) | – | Active | 0.344 | – | 0.217 | – |
| CCC[C@H](NC(=O)[C@H](Cc1cccs1)NC(=O)[C@H](Cc1cccs1)NC(=O)[C@@H](NC(=O)[C@H](CCC(=O)O)NC(=O)[C@H](CO)NC(=O)[C@@H](N)[C@@H](C)CC)[C@@H](C)CC)C(=O)N[C@@H](C)C(=O)N[C@@H](CCC(=O)O)C(=O)N[C@@H](Cc1ccccc1)C(=O)N[C@@H](CCCNC(=N)N)C(=O)N[C@@H](Cc1cnc[nH]1)C(N)=O (H-ISEI[2Thi][2Thi][Nva]AEFRH-NH2) | 90 | – | 0.658 | – | – | – |
| CC[C@H](C)[C@H](N)C(=O)N[C@@H](CCCCN)C(=O)N[C@H](C(=O)N[C@@H](CCC(=O)O)C(=O)N[C@@H](CCC(=O)O)C(=O)N[C@H](C(=O)N[C@@H](CO)C(=O)N[C@@H](CCC(=O)O)C(=O)N[C@H](C(=O)N[C@@H](CC(N)=O)C(=O)N[C@@H](CC(C)C)C(=O)N[C@@H](CC(=O)O)C(=O)N[C@@H](C)C(=O)N[C@@H](CCC(=O)O)C(=O)N[C@@H](Cc1ccccc1)C(=O)N[C@@H](CCCNC(=N)N)C(=O)N[C@@H](Cc1cnc[nH]1)C(=O)N[C@@H](CC(=O)O)C(=O)N[C@@H](CO)C(=O)NCC(N)=O)C(C)C)[C@@H](C)CC)[C@@H](C)O | – | – | 0.297 | 0.289 | 0.082 | 20 |
| CC[C@H](NC(=O)[C@H](CC(C)C)NC(=O)[C@H](CC(N)=O)NC(=O)[C@@H](NC(=O)[C@H](CCC(=O)O)NC(=O)[C@H](CO)NC(=O)[C@@H](N)[C@@H](C)CC)C(C)C)C(=O)N[C@@H](C)C(=O)N[C@@H](CCC(=O)O)C(=O)N[C@@H](Cc1ccccc1)C(=O)N[C@@H](CCCNC(=N)N)C(=O)N[C@@H](Cc1cnc[nH]1)C(N)=O (H-ISEVNL[Abu]AEFRH-NH2) | – | Active | 0.585 | – | – | – |
| CC[C@H](C)[C@H](N)C(=O)N[C@@H](CO)C(=O)N[C@@H](CCC(=O)O)C(=O)N[C@H](C(=O)N[C@@H](CC(N)=O)C(=O)N[C@H](C(=O)N[C@@H](CC(=O)O)C(=O)N[C@@H](C)C(=O)N[C@@H](CCC(=O)O)C(=O)N[C@@H](Cc1ccccc1)C(=O)N[C@@H](CCCNC(=N)N)C(=O)N[C@@H](Cc1cnc[nH]1)C(N)=O)c1ccccc1)C(C)C (H-ISEVN[Phg]DAEFRH-NH2) | – | Active | 0.459 | – | 0.217 | – |
| CC[C@H](C)[C@H](N)C(=O)N[C@@H](CO)C(=O)N[C@H](C(=O)N[C@H](C(=O)N[C@@H](CC(N)=O)C(=O)N[C@@H](CC(C)C)C(=O)N[C@@H](CC(=O)O)C(=O)N[C@@H](C)C(=O)N[C@@H](CCC(=O)O)C(=O)N[C@@H](Cc1ccccc1)C(=O)N[C@@H](CCCNC(=N)N)C(=O)N[C@@H](Cc1cnc[nH]1)C(N)=O)C(C)C)c1ccccc1 (H-IS[Phg]VNLDAEFRH-NH2) | – | Active | 0.582 | – | – | – |
| CC[C@H](C)[C@H](N)C(=O)N[C@@H](CO)C(=O)N[C@@H](CCC(=O)O)C(=O)N[C@H](C(=O)N[C@@H](CC(N)=O)C(=O)N[C@@H](CC(C)C)C(=O)N[C@@H](CCSC)C(=O)N[C@@H](C)C(=O)N[C@@H](CCC(=O)O)C(=O)N[C@@H](Cc1ccccc1)C(=O)N[C@@H](CCCNC(=N)N)C(=O)N[C@@H](Cc1cnc[nH]1)C(N)=O)C(C)C (H-ISEVNLMAEFRH-NH2) | – | Active | 0.622 | – | – | – |

Continued, values first:

| Activity [1] [%] | Activity [2] | retention time [3] [h] | retention time [4] [h] | retention time [5] [h] | Activity [6] [%] | SMILES |
| --- | --- | --- | --- | --- | --- | --- |
| 10 | 50% | 0.487 | 0.429 | 0.217 | – | CC[C@H](C)[C@H](N)C(=O)N[C@@H](CO)C(=O)N[C@@H](CCC(=O)O)C(=O)N[C@H](C(=O)N[C@@H](CC(N)=O)C(=O)N[C@@H](CC(C)C)C(=O)N[C@@H](CC(=O)O)C(=O)N[C@@H](C)C(=O)N[C@@H](CCC(=O)O)C(=O)N[C@@H](Cc1ccccc1)C(=O)N[C@@H](CCCNC(=N)N)C(=O)N[C@@H](Cc1cnc[nH]1)C(N)=O)C(C)C (H-ISEVNLDAEFRH-NH2) |
| – | Active | 0.409 | – | 0.217 | – | CC[C@H](NC(=O)[C@H](CC(N)=O)NC(=O)[C@@H](NC(=O)[C@H](CCC(=O)O)NC(=O)[C@H](CO)NC(=O)[C@@H](N)[C@@H](C)CC)C(C)C)C(=O)N[C@@H](CC(=O)O)C(=O)N[C@@H](C)C(=O)N[C@@H](CCC(=O)O)C(=O)N[C@@H](Cc1ccccc1)C(=O)N[C@@H](CCCNC(=N)N)C(=O)N[C@@H](Cc1cnc[nH]1)C(N)=O (H-ISEVN[Abu]DAEFRH-NH2) |
| – | 70% | 0.483 | 0.429 | 0.217 | – | CC[C@H](C)[C@H](N)C(=O)N[C@@H](CO)C(=O)N[C@@H](CCC(=O)O)C(=O)N[C@H](C(=O)N[C@@H](CC(N)=O)C(=O)N[C@@H](Cc1cccs1)C(=O)N[C@@H](CC(=O)O)C(=O)N[C@@H](C)C(=O)N[C@@H](CCC(=O)O)C(=O)N[C@@H](Cc1ccccc1)C(=O)N[C@@H](CCCNC(=N)N)C(=O)N[C@@H](Cc1cnc[nH]1)C(N)=O)C(C)C (H-ISEVN[2Thi]DAEFRH-NH2) |
| – | Active | 0.45 | – | 0.217 | – | CCC[C@H](NC(=O)[C@H](CC(N)=O)NC(=O)[C@@H](NC(=O)[C@H](CCC(=O)O)NC(=O)[C@H](CO)NC(=O)[C@@H](N)[C@@H](C)CC)C(C)C)C(=O)N[C@@H](CC(=O)O)C(=O)N[C@@H](C)C(=O)N[C@@H](CCC(=O)O)C(=O)N[C@@H](Cc1ccccc1)C(=O)N[C@@H](CCCNC(=N)N)C(=O)N[C@@H](Cc1cnc[nH]1)C(N)=O (H-ISEVN[Nva]DAEFRH-NH2) |
| – | – | 0.573 | – | 0.217 | – | CC[C@H](C)[C@H](N)C(=O)N[C@@H](CO)C(=O)N[C@@H](CCC(=O)O)C(=O)N[C@H](C(=O)N[C@@H](CC(N)=O)C(=O)N[C@@H](CC1CCCCC1)C(=O)N[C@@H](CC(=O)O)C(=O)N[C@@H](C)C(=O)N[C@@H](CCC(=O)O)C(=O)N[C@@H](Cc1ccccc1)C(=O)N[C@@H](CCCNC(=N)N)C(=O)N[C@@H](Cc1cnc[nH]1)C(N)=O)C(C)C (H-ISEVN[Cha]DAEFRH-NH2) |
| – | – | 0.479 | – | 0.217 | – | CC[C@H](C)[C@H](N)C(=O)N[C@@H](CO)C(=O)N[C@@H](CCC(=O)O)C(=O)N[C@H](C(=O)N[C@@H](CC(N)=O)C(=O)N[C@H](C(=O)N[C@@H](CC(=O)O)C(=O)N[C@@H](C)C(=O)N[C@@H](CCC(=O)O)C(=O)N[C@@H](Cc1ccccc1)C(=O)N[C@@H](CCCNC(=N)N)C(=O)N[C@@H](Cc1cnc[nH]1)C(N)=O)C(C)(C)C)C(C)C (H-ISEVN[Tle]DAEFRH-NH2) |
